The values below come from article PMC3494447 (British Journal of Cancer, 2012).

By AUC(0-t) is commonly meant the area under the concentration-time curve up to a stated or last time point. By Cmax is commonly meant the highest concentration seen after dosing. As usually defined, the Vd/F is the apparent distribution volume after extravascular dosing. One may read the half-life as how long it takes for the measured level to halve. The term AUC(0-inf) denotes total exposure, with the tail of the curve extrapolated. By clearance is commonly meant a measure of how efficiently the substance is removed, as volume per time. As usually defined, the Vd is a proportionality between amount in the body and measured concentration, not a real space.

SMILES strings stand for the structures. Like-named read-outs stand apart in the source and are kept apart here.

The test system of data set [1] is patients with advanced solid tumours. The format is in vivo, human. The following applies: for Dose-limiting toxicities: first cycle; for MTD of axitinib: continuously.
For data set [2] the test system is unchanged. Nature of the data set: Safety: treatment-related adverse events. The format is in vivo, human. In short, it runs like this: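 Adverse events were monitored throughout in every patient given ≥1 dose and graded by CTCAE version 3.0. Physical examinations were done at baseline, on days 1, 8 and 15 of each cycle and 28 days after the last dose.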
For data set [3] the test system is unchanged. Nature of the data set: Haematologic laboratory abnormalities. The format is in vivo, human. Particulars: All grades; Total column = both chemotherapy cohorts.
Data set [4] deals with advanced solid tumours. Description: Best tumour response by RECIST 1.0. Format: in vivo, human.
The format of data set [5] is in vivo. Particulars: human, plasma, oral; for AUC(0-t): AUC0-24, Mean (%CV); for Cmax / Vd/F / half-life: Mean (%CV); for Vd/F: Vz/F; for half-life: t½.
In data set [6] the test system is human liver microsomes. Particulars: in vitro, ref unpublished data; cited from earlier work.
Data set [7] deals with patients with advanced NSCLC. The following applies: phase II, single-agent axitinib, ref Schiller et al, 2009; cited from earlier work.
A short description of data set [8]: Plasma pharmacokinetics of chemotherapy in absence or presence of axitinib. Format: in vivo, human. Particulars: for Plasma pharmacokinetic parameters (Cmax, AUC, clearance, volume of distribution) in the absence or presence of axitinib: comparison in words; for clearance: CL; for Vd: Vz; for half-life: t½.
Where [9] appears, read: All grades, Total column = both chemotherapy cohorts.
[10] abbreviates: grade >=3, across both treatment arms.
Setting [11] is: 5 mg b.i.d., axitinib 5 mg b.i.d. + gemcitabine/cisplatin, cycle 1 day 1.
Setting [12] is: 5 mg b.i.d., axitinib + paclitaxel/carboplatin, cycle 1 day 1, dose-normalised to 5 mg b.i.d.
Setting [13] is: 5 mg b.i.d., axitinib alone, steady state, cohorts 1–3 pooled, dose-normalised to 5 mg b.i.d.
The mark [14] stands for this setting: 5 mg, axitinib alone 5 mg b.i.d., steady state, gemcitabine/cisplatin cohort.
[15] abbreviates: carboplatin (+paclitaxel) + axitinib, cycle 1 day 1, PUF, n=12.
Setting [16] is: carboplatin (+paclitaxel) without axitinib, cycle 2 day 1, PUF, n=12.
Where [17] appears, read: human, plasma, intravenous, Mean (%CV), gemcitabine (+cisplatin) + axitinib, cycle 1 day 1, n=17.
The mark [18] stands for this setting: human, plasma, intravenous, Mean (%CV), gemcitabine (+cisplatin) without axitinib, cycle 2, n=17.
Where [19] appears, read: human, plasma, intravenous, Mean (%CV), paclitaxel (+carboplatin) + axitinib, cycle 1 day 1, n=12.
The mark [20] stands for this setting: human, plasma, intravenous, Mean (%CV), paclitaxel (+carboplatin) without axitinib, cycle 2 day 1, n=12.

Regarding `CNC(=O)c1ccccc1Sc1ccc2c(/C=C/c3ccccn3)n[nH]c2c1` [Axitinib, axitinib], the Dose-limiting toxicities result in data set [1] (axitinib 5 mg b.i.d. with gemcitabine/cisplatin) is reported as “fatigue”. Besides, in data set [1] (cohort 1, axitinib lead-in 1 mg b.i.d., with paclitaxel/carboplatin), the Dose-limiting toxicities result is listed as “None”. Besides, the Dose-limiting toxicities result in data set [1] (cohort 2, axitinib lead-in 3 mg b.i.d., with paclitaxel/carboplatin) was “None”. Further, in data set [1] (cohort 3, axitinib 5 mg b.i.d., with paclitaxel/carboplatin), the Dose-limiting toxicities entry is “Febrile neutropenia (n=1)”. In data set [1] (cohort 3, axitinib 5 mg b.i.d., with paclitaxel/carboplatin, listed as axitinib), the Dose-limiting toxicities entry is given as “febrile neutropenia”. The same compound returned an MTD of axitinib in data set [1] (with cisplatin 80 mg m^-2 (day 1) and gemcitabine 1250 mg m^-2 (days 1 and 8)) of 5 mg b.i.d. The compound also yielded an MTD of axitinib in data set [1] (with paclitaxel 200 mg m^-2 and carboplatin AUC 6 mg min ml^-1) of 5 mg b.i.d. The “Grade >=3 haemoptysis” value in data set [2] (12 patients with squamous cell NSCLC) is recorded as “No grade⩾3 haemoptysis occurred”. In addition, in data set [2] (setting [9]), the “Decreased appetite, treatment-related AE” value is 7 (14.3) n (%); the “Diarrhoea, treatment-related AE” value is 17 (34.7) n (%); the “Dizziness, treatment-related AE” value is 5 (10.2) n (%); the “Dysgeusia, treatment-related AE” value is given as 6 (12.2) n (%). In data set [2] (setting [9]), the “Dysphonia, treatment-related AE” value is on record as 7 (14.3) n (%); the “Epistaxis, treatment-related AE” value was 8 (16.3) n (%); the “Fatigue, treatment-related AE” value is 14 (28.6) n (%); the “Hand–foot syndrome, treatment-related AE” value is 9 (18.4) n (%). Besides, in data set [2] (setting [9]), the “Headache, treatment-related AE” value is 7 (14.3) n (%); the “Hypertension, treatment-related AE” value is reported as 18 (36.7) n (%); the “Nausea, treatment-related AE” value is on record as 8 (16.3) n (%); the “Proteinuria, treatment-related AE” value is recorded as 10 (20.4) n (%). The “Rash, treatment-related AE” value in data set [2] (setting [9]) was 7 (14.3) n (%). Further, in data set [2] (Grade 3/4, all patients), the “Anaemia reported as treatment-related AE” value stood at 2.0% and the “Leukopenia reported as treatment-related AE” value is recorded as 2.0%. In data set [2] (all grades, all 49 patients), this compound gave a Treatment-related diarrhoea of 34.7%, a Treatment-related fatigue of 28.6% and a Treatment-related hypertension of 36.7%. Also, in data set [2] (all patients), the “Grade 5 treatment-related AEs” value is “No cases” and the “Grade >=3 haemoptysis” value was “No cases”. Besides, in data set [2] (gemcitabine/cisplatin cohort), the “Patients with axitinib dose reduced” value worked out at 28.6% and the “Patients with axitinib dosing interrupted” value was 66.7%. In data set [2] (setting [10]), the Treatment-related fatigue came out at 10.2% and the Treatment-related hypertension was found to be 10.2%. In addition, in data set [2] (paclitaxel/carboplatin cohorts), the “Patients with axitinib dose reduced” value is on record as 35.7% and the “Patients with axitinib dosing interrupted” value is recorded as 35.7%. Further, in data set [3], the “Anaemia, haematologic laboratory abnormality” value is 48 (100) n (%); the “Leukopenia, haematologic laboratory abnormality” value was 46 (95.8) n (%); the “Lymphopenia, haematologic laboratory abnormality” value is on record as 40 (83.3) n (%); the “Neutropenia, haematologic laboratory abnormality” value is listed as 46 (95.8) n (%). Moreover, the “Thrombocytopenia, haematologic laboratory abnormality” value in data set [3] is on record as 43 (89.6) n (%). For the same compound, in data set [4] (other tumour types), the “Objective responses, number of patients” value is 5 n. For the same compound, the “Objective responses, number of patients” value in data set [4] (patients with NSCLC) turned out to be 5 n. In addition, the “Objective responses, number of patients” value in data set [4] (patients with melanoma) is 2 n. Besides, the “Objective responses, number of patients” value in data set [4] (patients with ovarian cancer) is recorded as 3 n. In data set [5] (setting [11]), the AUC(0-t) was 444 ng·h/mL, the Vd/F amounted to 168 L and the half-life is 160 min. For the same compound, in data set [5] (setting [12]), the AUC(0-t) amounted to 535 ng·h/mL and the Vd/F was 133 L. In data set [5] (setting [13]), this compound gave an AUC(0-t) of 404 ng·h/mL and a Vd/F of 108 L. Besides, the Cmax in data set [5] (5 mg b.i.d., axitinib 5 mg b.i.d. + gemcitabine/cisplatin, cycle 1 day 1, n=20) came out at 41.7 ng/mL. For the same compound, the Cmax in data set [5] (5 mg b.i.d., axitinib + paclitaxel/carboplatin, cycle 1 day 1, cohorts 1–3 pooled, dose-normalised to 5 mg b.i.d., n=12) came out at 46 ng/mL. The highest level in data set [5] (5 mg b.i.d., axitinib alone, steady state, cycle 1 day –1, cohorts 1–3 pooled, dose-normalised to 5 mg b.i.d., n=12) (Cmax) was 39 ng/mL. In data set [5] (setting [14]), this compound showed an AUC(0-t) of 416 ng·h/mL, a Vd/F of 157 L and a half-life of 161 min. Besides, the highest level in data set [5] (5 mg, axitinib alone 5 mg b.i.d., steady state, gemcitabine/cisplatin cohort, n=20) (Cmax) was 41 ng/mL. For the same compound, the half-life in data set [5] (axitinib + paclitaxel/carboplatin, cycle 1 day 1) was 162 min. In addition, the “Enzymes mediating axitinib metabolism” value in data set [6] was “primarily mediated by CYP3A4 and to a lesser extent by CYP1A2, CYP2C19 and UDP-glucuronosyltransferase 1A1”. The “median OS” value in data set [7] is 14.8 months.
In the case of `N.N.O=C([O-])C1(C(=O)[O-])CCC1.[Pt+2]` [Carboplatin, carboplatin], in data set [8] (setting [15]), the “CL, Mean (%CV)” value was 13.7 (31) l h^−1; the “Vz, Mean (%CV)” value is listed as 44.8 (15) l; the “t½, Mean (%CV)” value was 2.44 (29) h. In data set [8] (setting [16]), the “CL, Mean (%CV)” value is listed as 12.6 (32) l h^−1; the “Vz, Mean (%CV)” value is reported as 45.2 (18) l; the “t½, Mean (%CV)” value is 2.62 (21) h. Besides, in data set [8], the “Plasma pharmacokinetic parameters (Cmax, AUC, clearance, volume of distribution) in the absence or presence of axitinib” value (shortened to “Plasma pharmacokinetic parameters”) is recorded as “similar”.
As to `Nc1ccn([C@@H]2O[C@H](CO)[C@@H](O)C2(F)F)c(=O)n1` [Gemcitabine, 2′,2′-difluorodeoxycytidine], the “Plasma pharmacokinetic parameters” value in data set [8] was “similar”. For the same compound, the AUC(0-inf) in data set [8] (human, plasma, intravenous) was 11700 ng·h/mL. Also, the values for the clearance in data set [8] (setting [17]) and in data set [8] (setting [18]) were 3620 mL/min and 3730 mL/min, respectively. The Vd in data set [8] (setting [17]) was found to be 95.5 L; in data set [8] (setting [18]), 91.5 L.
As for `CC(=O)O[C@H]1C(=O)[C@@]2(C)[C@H]([C@H](OC(=O)c3ccccc3)[C@]3(O)C[C@H](OC(=O)[C@H](O)[C@@H](NC(=O)c4ccccc4)c4ccccc4)C(C)=C1C3(C)C)[C@]1(OC(C)=O)CO[C@@H]1C[C@@H]2O` [Paclitaxel, paclitaxel], the “Plasma pharmacokinetic parameters” value in data set [8] was “similar”. In data set [8] (setting [19]), the clearance is 303 mL/min, the Vd was found to be 229 L and the half-life is 518 min. In addition, in data set [8] (setting [20]), the clearance was 360 mL/min, the Vd was 285 L and the half-life is 502 min. Besides, the Cmax in data set [8] (human, plasma, intravenous, Cmax, Mean (%CV), paclitaxel (+carboplatin) + axitinib, cycle 1 day 1, plasma, n=12) is 7180 ng/mL.
In the case of `O=c1ccn([C@@H]2O[C@H](CO)[C@@H](O)C2(F)F)c(=O)[nH]1` [dFdU, 2′,2′-difluorodeoxyuridine], the “Plasma pharmacokinetic parameters” value in data set [8] is “similar”.
